Broadly, the IC50 is the midpoint of a concentration-inhibition curve. One may read the MIC as the smallest concentration in the dilution series that meets the test's criterion for growth inhibition.

The structures appear in SMILES notation. Converted amounts (≈) assume the structure as drawn. The source made the active and inactive calls.

The nature of test [1]: Inhibition of Mycobacterium smegmatis DprE1 Y321H mutant using farnesylphosphoryl-beta-D-ribofuranose as substrate assessed as conversion of amplex red to resorufin after 30 mins. More on the design: species or system Mycolicibacterium smegmatis. In outline: (§1)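 Recombinant M. smegmatis DprE1 (thioredoxin-6His fusion), wild type or Y321H, 75 nM. Enzyme was preincubated 30 min in FAD assay mix: 50 mM glycylglycine pH 8.5, 200 mM potassium glutamate, 10 μM FAD, 0.002% Brij-35, 2% DMSO. Reaction was started with 300 μM farnesylphosphoryl-β-D-ribofuranose, 0.01 mg/mL HRP and 50 μM amplex red at 25 °C.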

In test [2] the test system is Mycolicibacterium smegmatis. Nature of the test: Binding affinity to Mycobacterium smegmatis DprE1 Y321H mutant at 0.5 to 10000 nM up to 30 mins.
In test [3] the test system is Mycobacterium tuberculosis. Put plainly: Antimycobacterial activity against Mycobacterium tuberculosis over expressing DprE1 after 5 days by standard microdilution method. The class given is functional. Particulars: 120 h. (Dilution methods test growth across graded concentrations, often in twofold steps.)
The subject of test [4] is Mycolicibacterium smegmatis. Nature of the test: Binding affinity to Mycobacterium smegmatis recombinant DprE1 at 0.5 to 10000 nM up to 30 mins.
Test [5] can be described thus: Inhibition of Mycobacterium smegmatis recombinant DprE1 using farnesylphosphoryl-beta-D-ribofuranose as substrate assessed as conversion of amplex red to resorufin after 30 mins. More on the design: species or system Mycolicibacterium smegmatis. Put shortly:
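Msm DprE1 (thioredoxin-6His fusion of Msm Rv3790) at 75 nM, preincubated 30 min with 10 μM FAD. Buffer: 50 mM glycylglycine pH 8.5, 200 mM potassium glutamate, 0.002% Brij-35, 2% DMSO, 25 °C. Started with 300 μM farnesylphosphoryl-β-D-ribofuranose, 0.01 mg/mL HRP and 50 μM Amplex Red.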

Test [6] has as its system Mycolicibacterium smegmatis. Nature of the test: Ratio of IC50 for Mycobacterium smegmatis DprE1 Y321H mutant to IC50 for Mycobacterium smegmatis recombinant wild type DprE1. In outline: as §1
The test system of test [7] is Mycobacterium tuberculosis. Nature of the test: Antimycobacterial activity against Mycobacterium tuberculosis H37Rv after 5 days by standard microdilution method. The class given is functional. Particulars: 120 h.

Regarding `Cn1ncc(C(=O)N2[C@@H]3CC[C@H]2C[C@@H](Nc2cc(=O)[nH]c4ccc(F)cc24)C3)c1Cl`, the IC50 in test [1] came out at 550 nM; in test [5], 30 nM. Besides, the outcome in test [2] and in test [4] was Active. Moreover, the results for the minimal inhibitory concentration (MIC) in test [3] and in test [7] were 6.25 µM (≈ 2.69 µg/mL) and 0.39 µM (≈ 0.168 µg/mL), respectively. Besides, the fold change (FC) in test [6] was 12.

The values above are taken from ChEMBL document CHEMBL3286182, “4-aminoquinolone piperidine amides: noncovalent inhibitors of DprE1 with long residence time and potent antimycobacterial activity” (J Med Chem, 2014).
